Data on three compounds can be found in ChEMBL document CHEMBL4428083, “Mitochondrial-Targeting MET Kinase Inhibitor Kills Erlotinib-Resistant Lung Cancer Cells” (ACS Med Chem Lett, 2016).

Activity calls are given as the source filed them. No cut-off for these calls is given here.

The nature of data set [1]: Drug uptake in mitochondria of erlotinib-resistant human HCC827B cells assessed as R1 gated population at 4 uM after 1 hr by MTR staining based FACS analysis (reference value: >98%). It counts as ADME. On the technique in general: In flow cytometry, cells or beads pass a laser one at a time.
A short description of data set [2]: Drug uptake in mitochondria of erlotinib-resistant human HCC827B cells assessed as R1 gated population at 4 uM after 1 hr by FACS analysis (reference value: >98%). The class given is ADME.
The test system of data set [3] is HCC827. Nature of the data set: Cytotoxicity against erlotinib-sensitive human HCC827A cells assessed as reduction in cell viability after 72 hrs by MTT assay. The class given is functional, cell-based. The conditions noted are these: HCC827, 72 h. A digest of the protocol: (§1)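 Colorimetric tetrazolium assay after 72 h exposure; IC50 derived from viability. Comparisons between compounds by unpaired Student's t test.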

Data set [4] relates to HCC827. Nature of the data set: Cytotoxicity against erlotinib-resistant human HCC827B cells expressing MET assessed as reduction in cell viability after 72 hrs by MTT assay. It counts as functional, cell-based. The conditions noted are these: HCC827, 72 h. A digest of the protocol:
as §1
On the technique in general: Tetrazolium assays rely on reduction of a dye to a coloured formazan, in cell work by metabolically active cells.

Data set [5] relates to TAMH. Nature of the data set: Cytotoxicity against TAMH assessed as reduction in cell viability after 24 hrs by cell titer glo based luminescence assay. The note with it: Mus musculus. The essentials:
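TAMH (TGFα-transformed murine hepatocytes; stable, nontumorigenic, metabolically competent line) exposed to compound for 24 h; IC50 from viability.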
For orientation: ATP-based viability assays read luminescence as a measure of living cells.

Data set [6] relates to HCC827. Nature of the data set: Induction of apoptosis in erlotinib-resistant human HCC827B cells assessed as increase in cleaved PARP level at 4 uM measured up to 60 hrs by immunoblot analysis. It counts as functional, cell-based. A digest of the protocol:
(§2)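 HCC827B cells treated with 4 μM compound; whole-cell lysates collected at 12, 24, 36, 48 and 60 h and immunoblotted for cleaved PARP and cleaved caspases 3 and 7. Control was untreated cells at 0 h; GAPDH was the loading control.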

Data set [7] concerns HCC827. Nature of the data set: Induction of apoptosis in erlotinib-resistant human HCC827B cells assessed as increase in cleaved caspase 3 level at 4 uM measured up to 60 hrs by immunoblot analysis. The class given is functional, cell-based. A digest of the protocol: as §2
The subject of data set [8] is HCC827. Nature of the data set: Induction of apoptosis in erlotinib-resistant human HCC827B cells assessed as increase in cleaved caspase 7 level at 4 uM measured up to 60 hrs by immunoblot analysis. The class given is functional, cell-based. The essentials:
as §2

The nature of data set [9]: Drug uptake in mitochondria of human HeLa cells at 4 uM after 3 hrs by MTR dye/Hoechst 33342 staining based confocal microscopy. It counts as ADME. The essentials: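 HeLa cells were exposed to 4 μM compound for 3 h, then stained with MitoTracker Red and Hoechst 33342 and imaged by confocal microscopy. Intrinsic compound green fluorescence (Ex 460, Em 520 nm) was compared for overlap with MTR.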

Data set [10] relates to HCC827. Nature of the data set: Effect on total MET expression level in erlotinib-resistant human HCC827B cells at 4 uM after 1 to 1.5 hrs by immunoblot analysis. It counts as ADME, cell-based. The conditions noted are these: hcc827, 4 µM.
A short description of data set [11]: Effect on total MET expression level in mitochondria isolated from erlotinib-resistant human HCC827B cells at 4 uM after 1 to 1.5 hrs by immunoblot analysis. The class given is ADME.
In data set [12] the target is Hepatocyte growth factor receptor (Homo sapiens) (UniProt P08581). Nature of the data set: Inhibition of MET phosphorylation at Y1234/1235 in erlotinib-resistant human HCC827B cells at 4 uM after 1 to 1.5 hrs by immunoblot analysis. The essentials:
(§3)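 Whole HCC827B cells, or mitochondria first purified from them, were treated separately with 4 μM compound for 1 and 1.5 h, then immunoblotted for p-MET Y1234/1235. Each lane held 10 μg protein; loading controls were SDHA for mitochondria and actin for whole cells.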

Data set [13] has the same target. Nature of the data set: Inhibition of MET phosphorylation at Y1234/1235 in mitochondria isolated from erlotinib-resistant human HCC827B cells at 4 uM after 1 to 1.5 hrs by immunoblot analysis. A digest of the protocol:
as §3

Data set [14] has the same target. Nature of the data set: Inhibition of MET phosphorylation at Y1234/1235 in erlotinib-resistant human HCC827B cells at 4 uM after 24 hrs by immunoblot analysis. A digest of the protocol:
(§4)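 HCC827B cells exposed to 4 μM compound for 24 h; whole-cell lysates and mitochondria then isolated from treated cells and immunoblotted for p-MET Y1234/1235. Each lane held 10 μg protein; loading controls were actin (whole cells) and SDHA (mitochondria).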

Data set [15] has the same target. Nature of the data set: Inhibition of MET phosphorylation at Y1234/1235 in mitochondria isolated from compound treated erlotinib-resistant human HCC827B cells at 4 uM after 24 hrs by immunoblot analysis. The essentials: as §4
Data set [16] has as its system HCC827. Nature of the data set: Cytotoxicity against erlotinib-sensitive human HCC827A cells assessed as cell viability at 1 uM after 72 hrs by MTT assay. It counts as functional. The conditions noted are these: HCC827, 72 h, read-out: Activity. A digest of the protocol: (§5)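 Colorimetric tetrazolium viability assay with erlotinib at 1 μM; % viability reported, n = 3.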

Data set [17] deals with HCC827. Nature of the data set: Cytotoxicity against erlotinib-resistant human HCC827B cells assessed as cell viability at 1 uM after 72 hrs by MTT assay. The class given is functional. The note with it: HCC827, 72 h, read-out: Activity. A digest of the protocol:
as §5

Sequence of Hepatocyte growth factor receptor (Homo sapiens) (P08581 whole entry): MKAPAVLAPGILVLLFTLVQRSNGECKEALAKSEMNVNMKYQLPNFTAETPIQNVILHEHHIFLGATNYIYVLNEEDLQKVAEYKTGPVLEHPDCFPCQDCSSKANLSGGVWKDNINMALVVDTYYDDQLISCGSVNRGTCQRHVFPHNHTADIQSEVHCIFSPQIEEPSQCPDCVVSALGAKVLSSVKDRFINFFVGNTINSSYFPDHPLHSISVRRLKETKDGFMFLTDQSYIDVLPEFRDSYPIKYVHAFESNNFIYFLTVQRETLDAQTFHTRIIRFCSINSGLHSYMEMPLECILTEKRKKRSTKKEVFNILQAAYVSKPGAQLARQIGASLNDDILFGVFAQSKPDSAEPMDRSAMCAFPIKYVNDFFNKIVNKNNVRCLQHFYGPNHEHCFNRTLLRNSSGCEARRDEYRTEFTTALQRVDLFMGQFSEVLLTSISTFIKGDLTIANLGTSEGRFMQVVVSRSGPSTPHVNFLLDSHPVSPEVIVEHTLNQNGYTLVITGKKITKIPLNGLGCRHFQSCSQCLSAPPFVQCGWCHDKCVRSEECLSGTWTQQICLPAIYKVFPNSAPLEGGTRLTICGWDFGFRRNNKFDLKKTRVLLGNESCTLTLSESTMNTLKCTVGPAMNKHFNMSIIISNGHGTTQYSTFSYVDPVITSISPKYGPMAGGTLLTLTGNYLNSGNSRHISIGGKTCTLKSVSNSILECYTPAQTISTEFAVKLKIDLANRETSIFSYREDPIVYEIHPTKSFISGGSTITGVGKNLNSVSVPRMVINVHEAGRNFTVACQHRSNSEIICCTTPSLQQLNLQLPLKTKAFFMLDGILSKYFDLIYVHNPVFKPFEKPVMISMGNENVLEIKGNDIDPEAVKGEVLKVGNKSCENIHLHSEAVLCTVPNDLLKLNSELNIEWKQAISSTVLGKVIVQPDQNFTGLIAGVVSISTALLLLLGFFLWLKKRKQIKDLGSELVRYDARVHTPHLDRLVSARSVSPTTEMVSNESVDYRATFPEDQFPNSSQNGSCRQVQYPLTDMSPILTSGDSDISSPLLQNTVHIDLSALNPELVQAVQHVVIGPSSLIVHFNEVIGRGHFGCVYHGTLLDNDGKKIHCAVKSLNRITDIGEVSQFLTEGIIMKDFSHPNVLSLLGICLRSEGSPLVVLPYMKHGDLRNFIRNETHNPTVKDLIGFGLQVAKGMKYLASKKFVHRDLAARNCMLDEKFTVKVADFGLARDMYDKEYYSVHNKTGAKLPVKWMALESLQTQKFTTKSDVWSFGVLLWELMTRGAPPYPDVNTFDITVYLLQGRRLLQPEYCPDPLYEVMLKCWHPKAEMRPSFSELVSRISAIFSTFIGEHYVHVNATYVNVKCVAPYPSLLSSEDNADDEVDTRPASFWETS

The IC50 is the concentration that gives 50% inhibition. Turning to `Cc1[nH]c(/C=C2\C(=O)Nc3ccc(S(=O)(=O)Cc4c(Cl)cccc4Cl)cc32)c(C)c1C(=O)NCC[P+](c1ccccc1)(c1ccccc1)c1ccccc1.[Br-]`, the values for the Drug uptake in data set [1], in data set [2] and in data set [9] were 95%, 98% and “Active”, respectively. For the same compound, the IC50 in data set [3] was 16.7 µM; in data set [4], 5.3 µM; in data set [5], 15.1 µM. The result in data set [6], in data set [7] and in [8] was Active. Besides, the Activity result in data set [10] and in data set [11] was “Non-Toxic” each time. For the same compound, the inhibition entry in data set [12], in data set [14] and in data set [15] was “Active” in each case. Further, the inhibition entry in data set [13] is “inactive”.
Turning to `C#Cc1cccc(Nc2ncnc3cc(OCCOC)c(OCCOC)cc23)c1` [ERLOTINIB], the viability at 1 µM turned out to be 22.4% in data set [16] and 72.4% in data set [17].
As for `Cc1[nH]c(/C=C2\C(=O)Nc3ccc(S(=O)(=O)Cc4c(Cl)cccc4Cl)cc32)c(C)c1C(=O)N1CCC[C@@H]1CN1CCCC1` [PHA-665752], the Drug uptake is listed as 35% in data set [1] and “Not Active” in data set [9]. In addition, the figures for the half-maximal inhibitory concentration (IC50) in [3], in data set [4] and in data set [5] were 15.7 µM, 8.9 µM and 8.9 µM, respectively. Moreover, the outcome in data set [6], in [7] and in data set [8] was Active. The Activity entry in data set [10] and in data set [11] was “Non-Toxic” each time. For the same compound, the inhibition entry in [12] and in [15] was “Active” each time. Also, in data set [13], the inhibition entry was “inactive”.
